Measurements gathered from unrelated publications.
pH: 7.4

`CN1CCN(c2ccc(-c3ccc4nncc(Nc5ccc(OC(F)(F)F)cc5)c4c3)cc2)CC1` gave a logD of 5.1 (shake flask; aqueous buffer).
With `CNS(=O)(=O)c1ccc(Nc2ncc(C(F)(F)F)c([C@H]3CC[C@@](C)(O)CC3)n2)c(C)c1` the logD was 4 (shake flask; aqueous buffer; 1 h).
With `Cn1cc2c(C(=O)O)ccc(NS(=O)(=O)c3ccc(Cl)c(Cl)c3)c2n1` the logD was 0.5 (shake flask; aqueous buffer).
The logD of `CCN(CC)c1ccc(C=NNC(=O)c2ccccn2)c(O)c1` is reported as 3.48 (shake flask; aqueous buffer; 24 h).
The logD of `O=[N+]([O-])c1ccc(Nc2ncnc3ccc(-c4cccc(N5CCOCC5)c4)cc23)cc1C(F)(F)F` is reported as over 3.4 (shake flask; aqueous buffer).
`CC(C)NCCOCC(=O)N1CCC[C@H](C(=O)NCc2nc(-c3ccc(C(F)(F)F)cc3)cs2)C1` gave a logD of 1.5 (shake flask; aqueous buffer).
`CN(c1ncco1)c1ncnc2ccc(-c3cccc(N4CCOCC4)c3)cc12` has a logD of 2.1 (shake flask; aqueous buffer).
`Cc1ccc(Nc2cnnc3ccc(-c4ccc(N5CCN(C)CC5)cc4)cc23)cn1` has a logD of 3.5 (shake flask; aqueous buffer).
The logD of `CC(C)(N)COCC(=O)N1CCC[C@H](C(=O)NCc2nc(-c3ccc(C(F)(F)F)cc3)cs2)C1` is reported as 1.4 (shake flask; aqueous buffer).
`C[C@H](O)c1cnc(NS(=O)(=O)c2ccc(Cl)c(Cl)c2)nc1` gave a logD of 0.5 (shake flask; aqueous buffer).
With `N#Cc1ccc(-c2csc(CNC(=O)[C@H]3CCCN(C(=O)COCCF)C3)n2)cc1` the logD was 1.6 (shake flask; aqueous buffer).
With `c1cc(-c2ccc3ncnc(Nc4ncco4)c3c2)cc(N2CC3(COC3)C2)c1` the logD was over 4 (shake flask; aqueous buffer).
For `N=C(CC(O)c1cc2c(F)cc(F)cc2c2cc(C(F)(F)F)ccc12)Nc1ccc(F)c(F)c1` (centres unmarked), the logD was 4.96.
The logD of `C[C@H](O)c1ccc(NS(=O)(=O)c2ccc(OCC3CCC3)c(Cl)c2)c2nn(C)cc12` is reported as 3.8 (shake flask; aqueous buffer).
For `Clc1cccc(Nc2ncnc3ccc(-c4cccc(N5CCOCC5)c4)cc23)c1`, the logD was 5.3 (shake flask; aqueous buffer).
`C=C1C[C@@]23CC[C@H]4[C@@](C)(CCC[C@@]4(C)C(=O)O[C@@H]4O[C@H](CO)[C@@H](O)[C@H](O)[C@H]4O)[C@@H]2CC[C@]1(O[C@@H]1O[C@H](CO)[C@@H](O)[C@H](O)[C@H]1O[C@@H]1O[C@H](CO)[C@@H](O)[C@H](O)[C@H]1O)C3` gave a logD of -1.51 (shake flask; aqueous buffer).
`CNS(=O)(=O)c1ccc(Nc2ncc3cc(Cl)c(=O)n(C4CCCC4)c3n2)c(C)c1` has a logD of 3.8 (shake flask; aqueous buffer; 1 h).
With `Cn1cc2c(C(=O)O)ccc(NS(=O)(=O)c3ccc(OCC4CCC4)c(Cl)c3)c2n1` the logD was 2 (shake flask; aqueous buffer).
For `C[C@H]1[C@@H](C(=O)NCc2nc(-c3ccc(C#N)cc3)cs2)CCCN1C(=O)[C@H]1CCC(=O)O1`, the logD was 1.4 (shake flask; aqueous buffer).
`C=CC(=O)N1CC2(CCN(c3nc4c(c(-c5cc(O)cc6ccccc56)c3F)COC(C)(C)C4)C2)C1` has a logD of 4.5.
With `O=C(NCc1nc(-c2ccc(C(F)(F)F)cc2)cs1)[C@H]1CCCN(C(=O)CO[C@H]2CCCNC2)C1` the logD was 0.81 (shake flask; aqueous buffer).
The logD of `Cc1ccc(Nc2ncnc3ccc(-c4cccc(N5CCOCC5)c4)cc23)cc1` is reported as over 4.1 (shake flask; aqueous buffer).
The logD of `CCOCC(=O)N1CCC[C@H](C(=O)NCc2nc(-c3ccc(C#N)nc3)cs2)C1` is reported as 1 (shake flask; aqueous buffer).
For `c1cc(-c2ccc3ncnc(Nc4ncco4)c3c2)nc(N2CCOCC2)n1`, the logD was 3.4 (shake flask; aqueous buffer).
The logD of `C=CC(=O)N1CC2(CCN(c3nc4c(c(-c5cc(O)cc6ccccc56)c3C#N)COC(C)(C)C4)C2)C1` is reported as 4.3.
`Cn1cc(Nc2ncnc3ccc(-c4cccc(N5CCOCC5)c4)cc23)cn1` gave a logD of 3.7 (shake flask; aqueous buffer).
For `C=CC(=O)N1CC2(CCN(c3nc4c(c(-c5c(C)ccc6[nH]ncc56)c3C#N)CCC(C)(C)C4)C2)C1`, the logD was 4.3.
`CNS(=O)(=O)c1ccc(Nc2ncc(C(F)(F)F)c(N3CCC[C@](C)(O)C3)n2)c(C)c1` has a logD of 3.4 (shake flask; aqueous buffer; 1 h).
`Clc1ccc(Nc2ncnc3ccc(-c4cccc(N5CCOCC5)c4)cc23)cc1` has a logD of over 4.6 (shake flask; aqueous buffer).
